An excerpt weighted towards active compounds, which were near 3.3% of everything screened.
PMI act: activators of human PMI, primary screen, biochemical, fluorescence intensity, near-Km mannose 6-phosphate; actives 0.005% (n = 190,000); Mannose-6-phosphate isomerase (Homo sapiens), P34949; purified human PMI, coupled resazurin fluorescence, 20 min; active compounds read high; 1 = vehicle control, 0 substrate-free wells; activation factor at 20 µM;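 active = activation factor of 2 or more at 20 µM, relative to plate controls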
PMI act satM6P: human PMI activators, high substrate, primary screen, biochemical, fluorescence intensity, near-saturating mannose 6-phosphate. coupled PMI enzyme assay, resazurin fluorescence, 20 min; active compounds read high; 1 = untreated enzyme, 0 = substrate-free blank. activation factor at 20 µM. actives 0.34% (n = 190,000);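 active = activation factor of 2 or more at 20 µM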
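Material: human phosphomannose isomerase with PGI, G6PDH, diaphorase coupling enzymes / Reagent: Man-6-P substrate 1.0 mM / Dosing: single compound dose of 20 µM, 1% DMSO final / Incubation: enzyme reaction with compound 20 min at room temperature / Signal: resorufin fluorescence (Ex 544/Em 590 nm) from resazurin via diaphorase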
KCC2 mod: KCC2 cotransporter modulators, thallium flux, primary screen, cell-based, HEK293 KCC2, FluoZin-2 fluorescence, MLSMR. Solute carrier family 12 member 5 (Homo sapiens), Q9H2X9. KCC2 cells, thallium flux FluoZin-2 fluorescence. B-score of Tl+ flux slope (higher = more flux/activation; lower = inhibition) at 10 µM. actives 2.2% (n = 190,000). AID 1456, 2008;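 active = thallium flux slope and its plate-corrected score both differing from the plate sample mean at a set confidence after two filtering rounds, in either direction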;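 also: slope of fluorescence scaled to starting intensity during 10 to 20 s after thallium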
Target sequence (Q9H2X9 whole entry, looked up): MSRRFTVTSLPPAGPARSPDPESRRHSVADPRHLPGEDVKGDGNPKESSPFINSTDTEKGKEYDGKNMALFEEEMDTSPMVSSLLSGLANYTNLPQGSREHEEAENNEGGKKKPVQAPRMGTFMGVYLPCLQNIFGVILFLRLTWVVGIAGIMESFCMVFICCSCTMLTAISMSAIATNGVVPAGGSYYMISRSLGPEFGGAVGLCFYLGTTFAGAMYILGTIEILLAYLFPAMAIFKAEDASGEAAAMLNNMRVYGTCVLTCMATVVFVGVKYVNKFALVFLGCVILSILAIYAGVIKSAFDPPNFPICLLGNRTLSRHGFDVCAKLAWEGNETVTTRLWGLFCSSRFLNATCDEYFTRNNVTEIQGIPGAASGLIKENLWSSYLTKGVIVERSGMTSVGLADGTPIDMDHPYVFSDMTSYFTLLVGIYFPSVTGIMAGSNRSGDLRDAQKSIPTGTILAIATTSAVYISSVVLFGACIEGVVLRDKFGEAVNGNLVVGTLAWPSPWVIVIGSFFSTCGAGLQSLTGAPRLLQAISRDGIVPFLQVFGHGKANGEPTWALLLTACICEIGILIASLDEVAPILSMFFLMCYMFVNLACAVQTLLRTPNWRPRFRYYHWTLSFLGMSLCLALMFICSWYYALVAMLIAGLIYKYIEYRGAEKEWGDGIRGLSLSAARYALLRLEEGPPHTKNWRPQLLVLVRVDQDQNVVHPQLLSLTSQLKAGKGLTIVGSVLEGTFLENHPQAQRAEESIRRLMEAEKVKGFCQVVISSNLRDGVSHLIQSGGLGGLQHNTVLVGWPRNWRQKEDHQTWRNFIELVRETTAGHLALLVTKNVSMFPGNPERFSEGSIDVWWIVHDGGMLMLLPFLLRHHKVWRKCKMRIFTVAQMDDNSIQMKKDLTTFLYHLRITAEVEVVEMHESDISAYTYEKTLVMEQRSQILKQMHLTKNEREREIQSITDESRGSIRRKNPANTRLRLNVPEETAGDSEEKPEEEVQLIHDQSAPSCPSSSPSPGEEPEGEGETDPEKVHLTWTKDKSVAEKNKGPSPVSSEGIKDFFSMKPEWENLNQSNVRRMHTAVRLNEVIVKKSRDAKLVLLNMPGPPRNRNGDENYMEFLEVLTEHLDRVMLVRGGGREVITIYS
ROMK mod: ROMK potassium channel modulators, primary screen, cell-based, thallium flux, MLSMR library; ATP-sensitive inward rectifier potassium channel 1 (Homo sapiens), P48048; Tet-inducible ROMK, thallium flux fluorescence; actives lie on both sides; B-score at 10 µM; actives 2% (n = 130,000); AID 1918, 2009;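 active = signal ratio slope over the read window, or its plate-corrected B-score, at least 3 SD from the plate mean, either direction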;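 also: B-score of the F/F0 ratio slope over 7 to 12 s after thallium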
ABCG2 inh: ABCG2 efflux pump inhibitors, primary screen, multiplex with ABCB1, IgMXP3 cells, flow cytometry | Broad substrate specificity ATP-binding cassette transporter ABCG2 (Homo sapiens), Q9UNQ0 | JC-1 efflux | inhibition, % at 6.6 µM | actives 0.1% (n = 190,000) | AID 1325, 2008;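 active = inhibition above 80%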;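 also: 0% = DMSO and 100% = nicardipine control wells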
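Test system: IgMXP3 (ABCG2) plus far-red-tagged CCRF-Adr (ABCB1) cells. Reagent: JC-1 dye as substrate. Timing: 10 min exposure at 25 °C with rotation, no wash. Measured by: flow cytometric JC-1 green MFI at 530 nm. Read-out: percent efflux inhibition, scaled nicardipine 100% to DMSO 0%. Control set: nicardipine and DMSO wells.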
ABCB1 inh: ABCB1 efflux pump inhibitors, primary screen, cell-based, multiplex, flow cytometry, ABCG2 counter-screen; ATP-dependent translocase ABCB1 (Homo sapiens), P08183; actives 0.067% (n = 190,000); AID 1326, 2008; inhibition, % at 6.6 µM; CCRF-Adr cells, JC-1 efflux; in the data active = inhibition above about 40%;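 also: 0% = vehicle and 100% = reference inhibitor; higher value means more JC-1 retained so stronger ABCB1 efflux block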
KCC2 secondary: KCC2 modulators in sodium-free buffer, confirmation, cell-based, HEK293 KCC2, thallium flux, secondary assay; shares compounds with KCC2 mod; FluoZin2 fluorescence; active compounds read high; normalised thallium flux (F/F0 slope) at 10 µM; actives 15% (n = 3,700); AID 1713, 2009;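 active = thallium flux slope above the same plate's solvent-only control mean plus 3 SD; inconclusive = the two replicate wells disagree; inactive = no significant difference from solvent-only control wells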
KCC2 bumet counter: thallium flux persisting under bumetanide in KCC2 cells, confirmation, counter-screen for KCC2 modulator project, cell-based, HEK293 KCC2, FluoZin2, secondary assay 3 | shares compounds with KCC2 mod | HEK293-KCC2 + bumetanide/ouabain; active compounds read high | normalized thallium flux at 10 µM | actives 49% (n = 3,700) | AID 1714, 2009;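 active = thallium entry rate above the same plate's blocked-transporter control wells by more than 3 SD; inconclusive = the two repeat wells disagree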;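 also: raw slope of fluorescence over initial fluorescence between 10 and 20 s after thallium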
KCC2 sec2: KCC2 modulators without ouabain present, confirmation, cell-based, HEK293 KCC2, thallium flux, FluoZin2, secondary assay 2 | AID 1715, 2009 | thallium flux FluoZin2 fluorescence; actives lie on both sides; F/F0 rise rate, 10–20 s post-thallium | normalized thallium flux at 10 µM | actives 23% (n = 3,700) | shares compounds with KCC2 mod;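 active = thallium flux slope more than 3 SD above or below the plate's solvent-only control mean, mostly below; inconclusive = the two repeat wells disagreed; inactive = no significant shift from solvent-only controls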;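 also: raw slope with 0.1% DMSO as baseline and bumetanide as block control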
HEK293 Tl flux: thallium flux modulation in parental HEK cells, confirmation, counter-screen for KCC2 modulator project, cell-based, counterscreen 1. thallium flux rate (normalised fluorescence) at 10 µM. shares compounds with KCC2 mod. actives 46% (n = 3,700). HEK293 parental cells, thallium flux FluoZin2, ouabain; baseline-ratio fluorescence slope, 10–20 s after thallium;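 active = thallium flux rate significantly above the same plate's solvent-only control wells, beyond their mean plus 3 SD; inconclusive = the two replicate wells gave conflicting results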
KCC2 retest ouab: KCC2 inhibitors and activators, ouabain retest, confirmation, HEK-KCC2 cells | shares compounds with KCC2 mod | HEK293-KCC2, thallium flux FluoZin2 fluorescence; bidirectional: low = inhibitor, high = activator | raw Tl+ flux slope (below DMSO = inhibition, above = activation) at 10 µM | actives 48% (n = 3,700) | AID 1717, 2009;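 active = thallium flux slope beyond 3 SD from same-plate DMSO control mean in most replicates, usually higher, sometimes lower; inconclusive = repeat tests gave conflicting results; inactive = no significant difference from controls in most replicates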;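 also: slope of initial-normalized fluorescence between seconds 10 and 20 after thallium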
HEK counter2: native HEK Tl+ uptake effects, second counter-screen – HEK cells, counterscreen 2, counter-screen for KCC2 modulator project, confirmation; HEK293 parental, thallium flux FluoZin-2 fluorescence slope; AID 1718, 2009; thallium flux slope at 10 µM; shares compounds with KCC2 mod; actives 33% (n = 3,700);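 active = thallium flux slope above the same plate's solvent-control mean plus 3 SD in both duplicate wells; inconclusive = duplicate wells that disagreed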;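 also: run without ouabain in cells lacking the KCC2 cotransporter; slope of fluorescence scaled to its starting value between 10 and 20 s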
Active calls of the source: *; ? = inconclusive; / = no result given.

SMILES	PMI act	PMI act satM6P	KCC2 mod	ROMK mod	ABCG2 inh	ABCB1 inh	KCC2 secondary	KCC2 bumet counter	KCC2 sec2	HEK293 Tl flux	KCC2 retest ouab	HEK counter2
Cc1ccc(-c2csc(NC(=O)C3CC(=O)N(Cc4ccco4)C3)n2)cc1 (configuration not stated)	0.9	0.9	-4.34	0.0179	4.7	-1.3	/	/	/	/	/	/
Cc1ccc(-c2n[nH]c(=S)n2/N=C/c2ccc(C)o2)cc1	0.8	0.8	3.7*	/	7.9	0.0	?	0.0182*	0.0319	0.0143*	0.0259*	0.0117
COc1cc(/C=C2/C(=O)c3cccc([N+](=O)[O-])c3C2=O)c(Br)cc1O	0.9	0.6	-4.67*	/	-12.1	-1.4	0.0106	0.00779	0.0331	0.00652	0.0185	0.0101
Oc1c(C(c2cccs2)N2CCN(c3ccccc3)CC2)ccc2cccnc12 (configuration not stated)	0.4	0.5	0.0928	-1.03	-0.2	0.0	/	/	/	/	/	/
COc1ccccc1OCC(=O)N1CC2(C)CC1CC(C)(C)C2 (configuration not stated)	1	1	4.98*	-0.536	1.7	0.5	0.00856	0.00602	0.0331	0.00801	0.0215	0.0102
O=C(Nc1ccc2nc3n(c(=O)c2c1)CCCC3)c1cc([N+](=O)[O-])ccc1F	0.9	0.9	-3.05*	/	4.0	0.2	0.00975	0.00634	0.035	?	0.018	0.0102
COc1ccc(CCNc2oc(COc3ccccc3F)nc2C#N)cc1	0.9	1	/	0.761	1.3	0.2	0.00775	0.00341*	0.0338	0.00534*	0.0173*	0.00984
COc1cccc(OC)c1C(=O)NC(=S)NNC(=O)[C@H]1C[C@@H]1c1ccccc1	/	/	4.31	/	/	/	/	/	/	/	/	/
O=C(/C=N/NC(=O)c1ccccc1Br)c1ccccc1	1	1.1	8.02*	0.111	21.0	1.2	0.00681	0.019*	0.0314	0.0198*	?	0.018*
CN1CCN(CCCNC(=O)c2ccc3c(c2)N(Cc2ccccc2)CCS3)CC1	1	1.1	/	/	-0.2	0.5	/	/	/	/	/	/
COc1ccc(CN(C(=O)c2cc3ccccc3oc2=O)C2CCCC2)cc1	0.9	1	-5.14*	-0.887	0.9	0.1	0.00772	0.00435	0.0312	?	?	0.0108
Cc1nn(-c2ccccn2)c2c1C(=O)C(Br)CC2 (configuration not stated)	0.3	0.3	-0.824	-0.279	1.1	0.1	/	/	/	/	/	/
CCN(C(=S)NC(=O)CCc1ccccc1)c1ccccc1	1.1	1.2	4.66*	0.991	2.1	0.8	?	0.0505*	0.0339	0.0173*	0.0417*	0.0128*
Cc1cc(=O)[nH]c(SCC(=O)Nc2nc(-c3ccccc3)c(-c3ccccc3)o2)n1	0.9	0.9	-3.01	-0.509	1.3	-0.2	/	/	/	/	/	/
Cc1ccc(C(=O)Nc2cc(C)c(OCC(=O)N3CCOCC3)c(C)c2)cc1	1	1	/	-0.352	0.1	0.1	/	/	/	/	/	/
S=C(NCC1CC1)N/N=C/c1ccccc1Cl	/	/	10.3*	/	/	/	?	0.0241*	0.0295	0.01*	?	0.00989
S=C(N/N=C/c1ccccc1Cl)Nc1cccc(Cl)c1Cl	/	/	6.98*	0.587	/	/	0.00699	0.045*	0.0467*	0.0312*	0.0479*	0.026*
CCOc1ccc(-n2nc3c(Cl)nnc(C)c3c2C)cc1	1	1	-1.01	1.13	3.4	0.4	/	/	/	/	/	/
Cc1cc(C)cc(-n2c(C)cc(/C=N/NC(=O)c3ccncc3)c2C)c1	0.8	0.8	0.737	0.729	5.9	0.8	/	/	/	/	/	/
COc1ccc(CCNC(=O)C2CCCN(S(=O)(=O)c3cccc4nonc34)C2)cc1OC (configuration not stated)	1	1	/	1.44	2.7	1.1	0.00578	0.00528	0.0318	0.0084	0.0187	0.0115
CC(=O)CCCCn1c(=O)c2c(ncn2C)n(C)c1=O	0.9	1	-0.601	/	1.1	0.3	/	/	/	/	/	/
CCOP(=O)(OCC)C(NC(=O)/C=C/c1ccc(OC)cc1)c1ccccc1 (configuration not stated)	1	0.9	0.46	-0.00301	3.6	0.5	/	/	/	/	/	/
CCNC(=S)Nc1ccc(S(=O)(=O)Nc2cc(C)nc(C)n2)cc1	1.1	1.1	0.57	0.567	1.5	0.3	/	/	/	/	/	/
CCOC(=O)c1c(C2COc3ccccc3O2)csc1NC(=O)c1ccco1 (configuration not stated)	0.4	0.9	-0.139	/	0.6	0.4	/	/	/	/	/	/
Cc1cc(NC(=O)CSc2nc(-c3ccccc3Cl)nc3c2c(=O)n(C)c(=O)n3C)no1	1.1	1.1	0.0759	0.84	9.7	2.2	/	/	/	/	/	/
COc1ccc(-c2coc3cc(O)cc(O)c3c2=O)cc1	1.1	1.1	-5.17	/	2.2	-0.4	?	0.00625	0.0282	0.00695	0.016*	?
